ChEMBL document CHEMBL1146873, “3-demethoxy-3-glycosylaminothiocolchicines: Synthesis of a new class of putative muscle relaxant compounds” (J Med Chem, 2006)

What was measured:
[1] = molecular target: GABA-A receptor; anion channel; test: Displacement of [3H]muscimol from GABA-A receptor in Sprague-Dawley rat cerebral cortex; assay type: tissue-based
How it was run: (§1)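 Synaptic membranes from adult rat tissue (cerebral cortex or spinal cord–brainstem) incubated with 5 nM [3H]muscimol plus increasing competitor concentrations in 50 mM Tris-citrate, pH 7.1, 30 min at 4 °C. Bound ligand separated by rapid filtration through glass fiber filters, three washes with ice-cold buffer, scintillation counting. Nonspecific binding defined with 200 µM unlabeled GABA. Mean of three experiments in triplicate.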

[2] = Displacement of [3H]strychnine from strychnine-sensitive glycine receptor in rat spinal cord
[3] = molecular target: GABA-A receptor; anion channel; test: Displacement of [3H]muscimol from GABA-A receptor in Sprague-Dawley rat spinal cord; assay type: protein-complex assay; how it was run: as §1

COc1c(N)cc2c(c1OC)-c1ccc(SC)c(=O)cc1[C@@H](NC(C)=O)CC2
IC50 [1]: 5.4 µM | IC50 [2]: 39.9 µM | IC50 [3]: 1.9 µM

COc1c(N[C@H]2O[C@@H](C)[C@H](O)[C@@H](O)[C@H]2O)cc2c(c1OC)-c1ccc(SC)c(=O)cc1[C@@H](NC(C)=O)CC2
IC50 [1]: > 100 µM | IC50 [2]: 4.6 µM | IC50 [3]: 3.8 µM

COc1c(NC2OC[C@@H](O)[C@H](O)[C@H]2O)cc2c(c1OC)-c1ccc(SC)c(=O)cc1[C@@H](NC(C)=O)CC2 (some centres undefined)
IC50 [1]: 7 µM | IC50 [2]: 3.3 µM | IC50 [3]: 3.3 µM

COc1c(N[C@@H]2O[C@@H](C)[C@@H](O)[C@@H](O)[C@@H]2O)cc2c(c1OC)-c1ccc(SC)c(=O)cc1[C@@H](NC(C)=O)CC2
IC50 [1]: 10.5 µM | IC50 [2]: 4.2 µM | IC50 [3]: 5.9 µM

COc1c(N[C@@H]2O[C@H](CO)[C@@H](O)[C@H](O)[C@@H]2O)cc2c(c1OC)-c1ccc(SC)c(=O)cc1[C@@H](NC(C)=O)CC2
IC50 [1]: > 100 µM | IC50 [2]: 13.1 µM | IC50 [3]: 11.3 µM

COc1c(NC2OC[C@@H](O)[C@H](O)[C@@H]2O)cc2c(c1OC)-c1ccc(SC)c(=O)cc1[C@@H](NC(C)=O)CC2 (some centres undefined)
IC50 [1]: 9.7 µM | IC50 [2]: 4.1 µM | IC50 [3]: 4 µM

COc1c(NC2OC[C@@H](O)[C@@H](O)[C@@H]2O)cc2c(c1OC)-c1ccc(SC)c(=O)cc1[C@@H](NC(C)=O)CC2 (some centres undefined)
IC50 [1]: 17.7 µM | IC50 [2]: 8.6 µM | IC50 [3]: 10.5 µM

COc1c(NC2O[C@H](CO)[C@@H](O)[C@H](O)[C@H]2O)cc2c(c1OC)-c1ccc(SC)c(=O)cc1[C@@H](NC(C)=O)CC2 (some centres undefined)
IC50 [1]: 18 µM | IC50 [2]: 10.6 µM | IC50 [3]: 11.3 µM

NCC(=O)O [GLYCINE]
IC50 [2]: 15.8 µM

O=C1C[C@@H]2OCC=C3CN4CC[C@]56c7ccccc7N1[C@H]5[C@H]2[C@H]3C[C@H]46 [STRYCHNINE]
IC50 [2]: 0.014 µM

COc1c(O[C@@H]2O[C@H](CO)[C@@H](O)[C@H](O)[C@H]2O)cc2c(c1OC)-c1ccc(SC)c(=O)cc1[C@@H](NC(C)=O)CC2 [THIOCOLCHICOSIDE]
IC50 [1]: 3.4 µM | IC50 [2]: 1.5 µM | IC50 [3]: 1.9 µM
